Laboratory results reported in paper PMC6034632 (Science translational medicine, 2017).
Blank lines part the entries; values can stand above or below the molecule they belong to. *1 amine or outer side, *2 acyl side, *3 side chain or, on linkers, in order; H or OH if unused. Where a SMILES comes first, the peptide text is derived from it. Bridges are numbered along the chain shown (N, C = ends). [ ]: non-standard residue; d: D form. The star is where a group is joined. Leu(3R-OH,Nα-propionyl) = CCC(=O)N[C@H](C(=O)*)[C@H](O)C(C)C; X1 = CC(C)[C@@H](O[*:3])[C@H](N[*:1])C(=O)[*:2]; NMeT = CN[C@H](C(=O)O)[C@@H](C)O; dPhLac = O=C(O)[C@H](O)Cc1ccccc1; NMeA = CN[C@@H](C)C(=O)O; NMeDha = C=C(NC)C(=O)O

Tests used:
[1] = Degradation by membranes prepared from spinal cord; type: in vitro ADME, mouse
PKCα = conditions: cited from earlier work
[2] = system: cytosolic cAMP (NK1R, HEK293 cells); experiment: FRET biosensor CytoEpac2, SP-induced cytosolic cAMP; type: cell-based, human; conditions: SP 1 nM
Summary of the method: (§1)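 HEK293 cells expressed NK1R plus a genetically encoded FRET biosensor targeted to the cytosol, nucleus or plasma membrane (ERK, PKC or cAMP sensors). Ratiometric imaging followed time courses after SP, with the maximal signal set by a positive control. Responses were integrated as area under the curve.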

[3] = system: NK1R-positive neurons in lamina I of the dorsal horn; experiment: Cell-attached patch clamp recordings of SP-induced firing in spinal cord slices; type: cell-based, rat; conditions: for reduction of number of SP-stimulated action potentials: compared to controls; for inhibition of SP-induced firing time of lamina I neurons: slices preincubated with inhibitor, versus vehicle control
Summary of the method: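 Cell-attached patch clamp recordings were made from second-order lamina I neurons in rat spinal cord slices. SP was applied at 1 μM for 2 min, then washed out. Slices were exposed to test compound for 60 min, washed, and challenged with SP 60 min later. Firing rate was taken as events per 2 min normalized to the 2-min rate, and duration as time to the last action potential. Six to 7 neurons per group.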

[4] = system: cytosolic PKC activity (NK1R, HEK293 cells); experiment: FRET biosensor CytoCKAR, SP-induced cytosolic PKC activity; type: cell-based, human; conditions: SP 1 nM
Summary of the method: as §1

[5] = system: nuclear ERK activity (NK1R, HEK293 cells); experiment: FRET biosensor NucEKAR, SP-induced nuclear ERK activity; type: cell-based, human; conditions: for SP stimulation of nuclear ERK: SP 1 nM, HEK293, NucEKAR
Summary of the method: as §1

[6] = system: pERK in lamina I/II dorsal horn neurons; experiment: Capsaicin-stimulated ERK phosphorylation in dorsal horn neurons in vivo; conditions: rat, intrathecal inhibitor, intraplantar capsaicin
[7] = system: cytosolic ERK activity (NK1R, HEK293 cells); experiment: FRET biosensor CytoEKAR, SP-induced cytosolic ERK activity; type: cell-based, human; conditions: SP 1 nM
Summary of the method: as §1

motor behavior = conditions: mouse, in vivo
[8] = system: HEK293 / HEK-NK1R-GFP cells; experiment: Uptake and trafficking of tripartite probes; type: cell-based, human; conditions: effect of dynamin inhibitor
Summary of the method: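 HEK293 or HEK-NK1R–GFP cells were incubated with Cy5-labelled cholestanol-conjugated probes, either continuously for 4 hours or as a 30 or 60 min pulse, washed and recovered 4 hours. NK1R-GFP cells received SP to drive receptor endocytosis. Localization to plasma membrane and RAB5A-RFP– or NK1R-GFP–positive endosomes was imaged, with or without dynamin inhibitor.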

HEK-NK1R cells = experiment: Endocytosis of fluorescent Alexa Fluor 568–SP; type: cell-based, human
[9] = system: SP and CGRP release from dorsal spinal cord; experiment: Capsaicin-stimulated neuropeptide release from segments of dorsal spinal cord; conditions: segments of mouse dorsal spinal cord, n = 6 experiments
lamina I/IIo neurons = experiment: EPSC induced by primary afferent stimulation; type: cell-based; conditions: n = 11 neurons
[10] = system: NK1R-IR endocytosis in spinal neurons; experiment: SP-induced NK1R-IR endocytosis in spinal cord slices; type: cell-based; conditions: rat spinal cord slices, SP 1 μM 5 min
[11] = system: capsaicin-evoked mechanical allodynia; experiment: Capsaicin-evoked mechanical allodynia in rat; type: in vivo; conditions: intrathecal
[12] = system: formalin nocifensive response; experiment: Nocifensive behavior after intraplantar formalin; type: in vivo, mouse; conditions: mice, intrathecal endocytosis inhibitors
[13] = system: contralateral paw withdrawal; conditions: mouse, in vivo
[14] = system: NK1R endocytosis in HEK293 cells; experiment: BRET assay of SP-induced NK1R endocytosis; type: cell-based, human; conditions: SP 1 or 10 nM
Summary of the method: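 NK1R C-terminally fused to RLUC8 was co-expressed in HEK293 cells with Venus-tagged KRAS (plasma membrane marker) or RAB5A (early endosome marker). Receptor proximity to each compartment was tracked as SP-induced BRET over time. Observations were in triplicate, n ≥ 3 experiments.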

[15] = system: plasma membrane PKC activity (NK1R, HEK293 cells); experiment: FRET biosensor pmCKAR, plasma membrane PKC activity; type: cell-based, human; conditions: SP 1 nM
Summary of the method: as §1

[16] = system: plasma membrane cAMP (NK1R, HEK293 cells); experiment: FRET biosensor pmEpac2, SP-induced plasma membrane cAMP; type: cell-based, human; conditions: SP 1 nM
Summary of the method: as §1

[17] = system: CFA-induced mechanical hyperalgesia; experiment: CFA-induced mechanical hyperalgesia, von Frey; type: in vivo, mouse; conditions: mice, intrathecal 36 hours after intraplantar CFA
Summary of the method: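 Mice received intraplantar CFA; 36 hours later test compound was given intrathecally. Mechanical hyperalgesia was read as von Frey filament withdrawal responses of the CFA-injected paw over the following hours. Groups were compared to control by ANOVA with Dunnett's test.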

[18] = system: capsaicin-induced mechanical allodynia; type: in vivo, mouse; conditions: mice, intrathecal injection 3 hours before intraplantar capsaicin
NK1R (HEK-NK1R cells) = NK1R (HEK-NK1R cells) (Homo sapiens, UniProt P25103); experiment: SP-stimulated Ca2+ signaling; type: cell-based; conditions: 10 nM antagonist
[19] = system: NK1R-IR in lamina I neurons; experiment: NK1R endocytosis in spinal neurons in vivo after intraplantar capsaicin; conditions: rat, intraplantar capsaicin alone (vehicle-treated control 80.7 ± 1.6), 10 min
[20] = rat spinal cord slices, SP 1 μM 2 min

Chain of NK1R (HEK-NK1R cells) (P25103 whole entry, species assumed): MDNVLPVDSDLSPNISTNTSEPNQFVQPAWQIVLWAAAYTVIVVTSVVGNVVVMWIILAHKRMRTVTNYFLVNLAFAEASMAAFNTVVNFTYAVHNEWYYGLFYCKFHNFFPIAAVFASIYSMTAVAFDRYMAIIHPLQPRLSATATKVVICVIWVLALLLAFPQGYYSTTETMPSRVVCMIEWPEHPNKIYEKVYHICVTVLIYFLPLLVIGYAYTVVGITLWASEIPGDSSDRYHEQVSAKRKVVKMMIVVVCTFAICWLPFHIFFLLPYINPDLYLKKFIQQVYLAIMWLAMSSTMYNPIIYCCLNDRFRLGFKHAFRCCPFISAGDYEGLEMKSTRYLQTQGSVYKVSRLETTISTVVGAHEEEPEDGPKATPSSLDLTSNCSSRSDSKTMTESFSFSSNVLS

Molecule: substance P [SP]
degradation by spinal cord membranes [1]: rapidly degraded

Molecule: CN(C)CCCn1cc(C2=C(c3c[nH]c4ccccc34)C(=O)NC2=O)c2ccccc21 [GF109203X]
inhibiting PKCα (PKCα): 4 % control | SP stimulation of cytosolic cAMP [2]: prevented SP generation of cytosolic cAMP | reduction of number of SP-stimulated action potentials [3]: 61 ± 15% | inhibition of SP-induced firing time of lamina I neurons [3]: 56.8 ± 8.2%

Molecule: COc1ccc2c(c1)CC[C@@H]1[C@@H]2CC[C@]2(C)[C@@H](NCCCCCCN3C(=O)C=CC3=O)CC[C@@H]12 [U73122]
SP stimulation of cytosolic PKC [4]: prevented activation of cytosolic PKC

Molecule: O=C(O)CN(CCOCCOCCN(CC(=O)O)CC(=O)O)CC(=O)O [EGTA]
SP stimulation of cytosolic PKC [4]: prevented activation of cytosolic PKC | SP stimulation of cytosolic cAMP [2]: prevented SP generation of cytosolic cAMP

withdrawal responses of the contralateral paw [13]: did not affect
Molecule: O=C(N/N=C/c1cc(O)c(O)cc1O)c1cc2ccccc2cc1O [Dy4, Dyngo-4a]
SP stimulation of nuclear ERK [5]: abolished | capsaicin-stimulated ERK activation in spinal neurons [6]: prevented capsaicin-stimulated ERK activation | SP activation of cytosolic ERK [7]: did not affect | SP stimulation of cytosolic PKC [4]: abolished | rotarod latency (motor behavior): did not affect | uptake of Chol-conjugated tripartite probes [8]: inhibited uptake | endocytosis of fluorescent Alexa Fluor 568–SP (HEK-NK1R cells): inhibited endocytosis | capsaicin-stimulated release of SP or CGRP [9]: did not affect | generation of excitatory postsynaptic currents (EPSCs) (lamina I/IIo neurons): did not affect | SP-stimulated NK1R-IR endocytosis in spinal neurons [10]: inhibited NK1R endocytosis | capsaicin-evoked mechanical allodynia in rat [11]: inhibited capsaicin-evoked mechanical allodynia | nocifensive response to intraplantar formalin [12]: blunted both the early (noninflammatory) and late (inflammatory) phases | SP-induced NK1R endocytosis [14]: inhibited NK1R endocytosis | SP stimulation of cytosolic cAMP [2]: abolished | initial onset of SP-induced firing [3, 20]: did not affect the initial onset | sustained SP-induced firing (firing rate and firing time) [3, 20]: prevented the sustained response | SP-induced firing rate (events per 2 min, normalized to rate at 2 min) ([3]; rat spinal cord slices, SP 1 μM 2 min, endocytosis inhibitor): 342.1 ± 120.7 events per 2 min | plasma membrane PKC activity [15]: amplified plasma membrane PKC activity | SP activation of plasma membrane cAMP [16]: did not affect

Molecule: CC(C)Oc1cccc(CC(=O)N2CCC[C@@](CC[N+]34CCC(c5ccccc5)(CC3)CC4)(c3ccc(Cl)c(Cl)c3)C2)c1.[Cl-] [SR140,333]
SP-induced nuclear ERK (endosomal NK1R) 4 hours after pulse ([5]; pulse-incubated 30 min, washed, SP 4 hours later): unable to effectively inhibit persistent NK1R signaling in endosomes | CFA mechanical hyperalgesia [17]: minor

Molecule: N#CC(=C(/N)Sc1ccccc1N)/C(C#N)=C(/N)Sc1ccccc1N [U0126]
reduction of number of SP-stimulated action potentials [3]: 84 ± 5% | inhibition of SP-induced firing time of lamina I neurons [3]: 67.5 ± 8.3%

Molecule: C=C1C(=O)N[C@@H](C)C(=O)N(C)[C@@H](C)C(=O)N[C@@H]([C@H](OC(=O)[C@@H](NC(=O)CC)[C@H](O)C(C)C)C(C)C)C(=O)N(C)[C@@H]([C@@H](C)OC)C(=O)O[C@H](C(C)C)[C@H](NC(C)=O)C(=O)O[C@H](Cc2ccccc2)C(=O)N1C [UBO-QIC] (Ac-[X1][dPhLac][NMeDha]A[NMeA][X1](Leu(3R-OH,Nα-propionyl))[NMeT](Me); ester 1-C)
SP stimulation of nuclear ERK [5]: prevented SP activation of nuclear ERK | SP stimulation of cytosolic PKC [4]: prevented activation of cytosolic PKC | SP-induced NK1R endocytosis [14]: did not affect NK1R endocytosis | SP stimulation of cytosolic cAMP [2]: prevented SP generation of cytosolic cAMP

% inhibition against 1 nM SP, Ca2+ signaling (NK1R (HEK-NK1R cells)): 40.8 ± 8.9%
Molecule: FC(F)(F)c1cc(CO[C@H]2CCCN[C@H]2c2ccccc2)cc(C(F)(F)F)c1 [L-733,060]
capsaicin-evoked mechanical allodynia [18]: antinociceptive only at 1 hour

withdrawal responses of the contralateral paw [13]: did not affect
Molecule: O=C1NC(=NS(=O)(=O)c2cccc3ccccc23)S/C1=C\c1ccc(Br)cc1 [PS2, Pitstop-2]
SP stimulation of nuclear ERK [5]: abolished | capsaicin-stimulated ERK activation in spinal neurons [6]: prevented capsaicin-stimulated ERK activation | SP activation of cytosolic ERK [7]: did not affect | SP stimulation of cytosolic PKC [4]: abolished | rotarod latency (motor behavior): did not affect | endocytosis of fluorescent Alexa Fluor 568–SP (HEK-NK1R cells): inhibited endocytosis | capsaicin-stimulated release of SP or CGRP [9]: did not affect | nocifensive response to intraplantar formalin [12]: blunted both the early (noninflammatory) and late (inflammatory) phases | SP-induced NK1R endocytosis [14]: inhibited NK1R endocytosis | SP stimulation of cytosolic cAMP [2]: abolished | plasma membrane PKC activity [15]: amplified plasma membrane PKC activity | SP activation of plasma membrane cAMP [16]: did not affect

Molecule: COc1cc(CNC(=O)CCCC/C=C/C(C)C)ccc1O [capsaicin]
% NK1R-IR within 0.5 μm of plasma membrane [19]: 42.1 ± 5.6%
